Experimental data pooled from the literature.
Lines come from different studies, so protocols differ.
RORC: Nuclear receptor ROR-gamma (RORC, Homo sapiens, UniProt P51449)
lecA: PA-I galactophilic lectin (lecA, Pseudomonas aeruginosa, UniProt Q05097)
Chymotrypsinogen A: Chymotrypsinogen A (Bos taurus, UniProt P00766)
Toll-like receptor 1/2: Toll-like receptor 1/2 (Homo sapiens, UniProt O60603+Q15399)

`Cc1cc(Nc2cc3ncccc3c(N[C@@H]3C[C@H]4CC[C@@H](C3)N4CCC#N)n2)n[nH]1` gave a Kd of 150 nM (Cyclin-dependent kinase 4, with cyclin D1 (CDK4, Homo sapiens, UniProt P11802); binding, competition with immobilised ligand).
For `COc1ccccc1COc1ccc2c(c1)N(S(=O)(=O)c1cccc(C(F)(F)F)c1)CC2`, the IC50 was 200 nM (RORC; ligand displacement, radioligand).
For `O=C(CCn1cc(CN2CCN(c3cc4c(cc3F)c(=O)c(C(=O)O)cn4C3CC3)CC2)nn1)Nc1ccc(S[C@@H]2O[C@H](CO)[C@H](O)[C@H](O)[C@H]2O)cc1`, the Ki was 4290 nM (lecA; ligand displacement, FP).
`CCCC[C@H](NC(=O)[C@H](CCC(N)=O)NC(=O)[C@H](CO)NC(=O)C[C@@H](Cc1ccc2ccccc2c1)NC(=O)CCCCCN)C(=O)N[C@@H](CCCBr)B(O)O` gave a Ki of 506 nM (Chymotrypsinogen A; enzyme activity, inhibitor, fluorescence).
With `O=S(=O)(c1cccc(C(F)(F)F)c1)N1CCc2ccc(OCc3c(Cl)cccc3Cl)cc21` the IC50 was 130 nM (RORC; ligand displacement, radioligand).
`CCCCc1ccc(-c2cn(-c3cc([N+](=O)[O-])ccc3NC)cn2)cc1` gave an EC50 of 230 nM (Toll-like receptor 1/2; reporter gene, agonist).
`CCCC[C@H](NC(=O)[C@H](CCCCN)NC(=O)[C@H](CO)NC(=O)[C@H](CO)NC(=O)OCc1ccccc1)C(=O)N[C@@H](Cc1ccccc1)B(O)O` has a Ki of 18.1 nM (Chymotrypsinogen A; enzyme activity, inhibitor, fluorescence).
`CNc1ccc(C#N)cc1-n1cnc(-c2ccc([N+](=O)[O-])cc2)c1` has an EC50 of 11000 nM (Toll-like receptor 1/2; reporter gene, agonist).
`OC[C@@H]1[C@@H](O)[C@H](O)[C@@H](O)[C@@H]2O[C@H]12` gave an IC50 of 350 nM (Beta-glucosidase (GBA2, Homo sapiens, UniProt Q9HCG7); enzyme activity, inhibitor; pH 5.5, lysate).
`CNc1ccc([N+](=O)[O-])cc1-n1cnc(-c2ccc(-c3ccccc3)cc2)c1` has an EC50 of 84.7 nM (Toll-like receptor 1/2; reporter gene, agonist).
For `CCn1c(-c2nc3ccc(C(=O)N4CCCC(N)C4)cc3n2C)cc2ccccc21` (centres unmarked), the EC50 was over 15800 nM (Muscarinic acetylcholine receptor M2 (CHRM2, Homo sapiens, UniProt P08172); calcium signal, agonist).
The EC50 of `CNc1ccc([N+](=O)[O-])cc1-n1cnc(-c2ccc(C3CCCCC3)cc2)c1` is reported as 120 nM (Toll-like receptor 1/2; reporter gene, agonist).
For `CCCC[C@H](NC(=O)[C@H](CCC(N)=O)NC(=O)[C@H](CO)NC(=O)[C@H](Cc1ccccc1)NC(=O)CCCCCN)C(=O)N[C@@H](CCCBr)B1O[C@@H]2C[C@@H]3C[C@@H](C3(C)C)[C@]2(C)O1`, the Ki was 496 nM (Chymotrypsinogen A; enzyme activity, inhibitor, fluorescence).
With `COc1c(Cl)cccc1COc1ccc2c(c1)N(S(=O)(=O)c1cccc(C(F)(F)F)c1)CC2` the IC50 was 440 nM (RORC; ligand displacement, radioligand).
`CNc1ccc(C(F)(F)F)cc1-n1cnc(-c2ccc(C(F)(F)F)cc2)c1` gave an EC50 of 240 nM (Toll-like receptor 1/2; reporter gene, agonist).
`O=S(=O)(c1cccc(C(F)(F)F)c1)N1c2cc(OCc3c(Cl)cncc3Cl)ccc2CC1C(F)(F)F` (centres unmarked) gave an IC50 of 150 nM (RORC; ligand displacement, radioligand).
With `CC(C)C[C@H](NC(=O)[C@H](Cc1ccccc1)NC(=O)[C@@H](N)Cc1ccc(O)cc1)C(=O)N[C@@H](Cc1ccccc1)C(=O)N[C@@H](CCCNC(=N)N)C(=O)N1CCC[C@H]1C(=O)N[C@@H](CCCNC(=N)N)C(=O)N[C@@H](CC(N)=O)C(N)=O` the EC50 was 11.5 nM (Neuromedin-U receptor 1 (Mus musculus, UniProt O55040); β-arrestin recruitment, agonist).
The EC50 of `CNc1ccc([N+](=O)[O-])cc1-n1cnc(-c2ccc(C(C)(C)C)cc2)c1` is reported as 150 nM (Toll-like receptor 1/2; reporter gene, agonist).
`O=C(Cn1cc(CN2CCN(c3cc4c(cc3F)c(=O)c(C(=O)O)cn4C3CC3)CC2)nn1)Nc1ccc(S[C@@H]2O[C@H](CO)[C@H](O)[C@H](O)[C@H]2O)cc1` has a Ki of 3820 nM (lecA; ligand displacement, FP).
With `Cc1cnc(-c2ccc(-c3ccc(NC(=O)Nc4c(F)cc(F)cc4F)cc3F)c3c2C(=O)NC3)[nH]1` the IC50 was 41.5 nM (Serine/threonine-protein kinase 24 (STK24, Homo sapiens, UniProt Q9Y6E0); enzyme activity, inhibitor).
